Measurements from PubChem BioAssay AID720543 (The Scripps Research Institute Molecular Screening Center, 2013).
Among all 370,000 compounds or so, about 2,000 (0.54%) were called active. The entries come from a sample that favours actives as a whole. A number with no mark means an inactive call.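 How the source made its calls: active means inhibition exceeding the mean over every tested compound plus 3 SD (cut at about 30% in these data); inactive means the rest.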

molecular target: (Lyso)-N-acylphosphatidylethanolamine lipase (Mus musculus) (UniProt Q8VD66); test: mouse ABHD4 hydrolase activity blockers – biochemical, fluorescence polarization, primary screen (AID 720543); conditions: purified mABHD4, FP-Rh probe fluorescence polarization; at 8.92 µM; hits give high values;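 further: 0% = plate median of compound wells and 100% = S159A mutant with DMSO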
Procedure, shortened: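 System: mouse ABHD4 enzyme, wild type / Medium: HEPES pH 7.0, NaCl, Pluronic buffer / Reagent: FP-Rh activity-based fluorescent probe / Control set: S159A mutant high control, sample median low control / Detection: fluorescence polarization with parallel and perpendicular emission, 525/598 nm / Schedule: 45 min + 60 min at 25 °C / Compound dosing: 8.92 µM, single dose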

(Lyso)-N-acylphosphatidylethanolamine lipase (Mus musculus), sequence (Q8VD66 whole entry, looked up): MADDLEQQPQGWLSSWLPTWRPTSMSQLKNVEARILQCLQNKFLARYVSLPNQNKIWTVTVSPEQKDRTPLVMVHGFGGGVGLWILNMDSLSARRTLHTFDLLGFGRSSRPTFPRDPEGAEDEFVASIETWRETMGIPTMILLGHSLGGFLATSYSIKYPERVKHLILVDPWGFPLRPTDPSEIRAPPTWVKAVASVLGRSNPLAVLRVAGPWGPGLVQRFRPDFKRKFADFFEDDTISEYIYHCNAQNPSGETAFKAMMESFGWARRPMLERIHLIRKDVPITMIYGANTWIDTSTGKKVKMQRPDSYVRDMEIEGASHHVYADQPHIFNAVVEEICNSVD

Row | SMILES | inhibition
1 | Cc1cccc(N2CCN(c3ccc(NC(=O)/C=C\C(=O)O)cc3)CC2)c1 | 38.7% (active)
2 | Cc1oc2cc(Br)c(O)c(Br)c2c1C(=O)c1ccccc1 | 44.9% (active)
3 | Cn1c(SCC(=O)N2CCOCC2)nnc1-c1ccc(NC(=O)c2ccccc2F)cc1 | 1.97%
4 | CCOC(=O)[C@H]1[C@H]2COc3ccc(Cl)cc3[C@@H]2N2C(=O)c3cc(C)ccc3NC(=O)[C@@]12C | 2.18%
5 | COc1ccccc1Cc1c(-c2ccc(Cl)cc2)nc2ccc(Cl)cn12 | -4.24%
6 | COc1cccc2c(C)c(C(=O)O)[nH]c12 | 35.9% (active)
7 | CCOC(=O)C1CCN(C(=O)C2(NC(=O)Nc3cccc(F)c3)CCCCC2)CC1 | -0.97%
8 | COC(=O)C(C)N(C#N)c1nc(C)nc(C)n1 (stereo unspecified) | -1.89%
9 | COc1ccc(C#CCNCc2ccc(OC)cc2OC)cc1 | -4.3%
10 | COC(=O)[C@H](C(C)C)N(CCc1cn(Cc2ccccc2)nn1)S(=O)(=O)c1ccc(F)cc1Br | -6.45%
11 | C/C(=N\NC(=O)CNC(=O)C(c1ccccc1)c1ccccc1)c1ccc(C)cc1 | 0.45%
12 | CCOC(=O)[C@@]12CCC3=C1N(CCC3)C(=O)[C@H](CC(=O)N1CCN(C(=O)c3ccco3)CC1)C2 | 2.38%
13 | O=C1CCN(C(=O)Nc2ccccc2)N1 | 6.15%
14 | COCCn1c(N)c(NCc2ccccc2)c(=O)[nH]c1=O | 7.29%
15 | Cc1cc2nc(-c3ccco3)c(Cc3cccc(F)c3)n2c(C)c1Br | 10.5%
16 | CC(C)(C)C(=O)OCc1nc(-c2ccc(O)c(O)c2)cs1 | 39.5% (active)
17 | CC1CCCN(S(=O)(=O)c2ccc(-c3ccc(=O)[nH]n3)o2)C1 (stereo unspecified) | -2.46%
18 | Cc1cc(C)cc(NC(=O)N2CCC(N(C)CCC(C)C)CC2)c1 | -1.26%
19 | CCOc1ccc2nc(Nc3nc4ccc(NC(C)=O)cc4s3)sc2c1 | 35.1% (active)
20 | O=C(Nc1cc(S(=O)(=O)Nc2ccc(Cl)cc2)ccc1O)c1ccc(F)cc1F | -6.3%
21 | Brc1c(CSc2nncc3ccccc23)nc2ccccn12 | -3.21%
22 | COc1ccc(-n2c(COc3ccccc3)nnc2SCC(=O)Nc2ccc3c(c2)OCO3)cc1 | -9.7%

Row | SMILES | inhibition
23 | Cc1ccc(NS(=O)(=O)c2ccc3c(c2)n(C)c(=O)c(=O)n3C)c(C)c1 | -1.8%
24 | C#CCCN([C@H](C(=O)OC)C(C)C)S(=O)(=O)c1ccc(F)cc1Br | -7.15%
25 | C=C1C(C(C)C)N(C)C2=NC(c3ccccc3)CC(=O)N12 (stereo unspecified) | -4.4%
26 | CCOC(=O)C1Nc2ccc(C(F)(F)F)cc2C2C=CCC12 (stereo unspecified) | 41.8% (active)
27 | Cc1ccc(S(=O)(=O)N2CCCC2C(=O)NCc2ccco2)cc1 (stereo unspecified) | 5.4%
28 | C/C=C/C(=O)OCc1csc(CC(=O)Nc2ccccc2C)n1 | -5.94%
29 | O=C1CC(c2ccc3c(c2)OCO3)N=C2N(CC3CC3)C/C(=C/c3ccccc3)N12 (stereo unspecified) | 5.86%
30 | Cc1ccc2c(C(=O)CN3CCCC3)c(C)[nH]c2c1 | 0.49%
31 | CN(C)S(=O)(=O)c1cccc(C(=O)N/N=C\c2ccco2)c1 | 5.39%
32 | O=C(O)c1ccccc1/C=N/Nc1ccc(S(=O)(=O)Nc2ccc(Cl)cc2)cc1[N+](=O)[O-] | 43.8% (active)
33 | CN(C(=O)COc1ncnc2c1cnn2-c1ccccc1)C1CCCCC1 | -16.6%
34 | COc1ccc(C(=O)CSc2nnc(-c3cnccn3)n2-c2ccc(C)cc2)cc1 | -7.18%
35 | N#C/C(=C\c1ccc(O)c(O)c1)C(=O)NCc1ccccc1 | 47% (active)
36 | COc1ccc(Br)cc1/C=N/Nc1ccc(S(=O)(=O)Nc2ccccc2C(=O)O)cc1[N+](=O)[O-] | 38.4% (active)
37 | CC(C)C[C@H](NC(=O)CC1CCCC1)C(=O)N1CCC[C@H]1C(=O)NCc1ccccc1 | 0.46%
38 | CN1C(=O)C2CC(O)C(SC3CC4C(=O)N(C)C(=O)C4CC3O)CC2C1=O (stereo unspecified) | 4.09%
39 | CC(C)CNC(=O)OCc1cn(Cc2ccc(F)cc2)nn1 | -1.25%
40 | CC(C)(C)c1ccc(C(=O)Nc2cc(Cl)c(Br)cc2C(=O)O)cc1 | -156%
41 | O=C1C=CC(=O)N1c1ccc(N2CCCCC2)cc1 | 40.5% (active)
42 | COc1ccc(C)cc1NC(=S)Nc1ccccc1SC | -1.16%
43 | O=C(c1ncn2c1c(=O)[nH]c1ccccc12)N1CCc2ccccc2C1 | -9.48%
44 | CCN(CC)C(=O)CC[C@H]1CC[C@]2(CCCN(Cc3ccc(Cl)cc3)C2)O1 | -3.65%

Row | SMILES | inhibition
45 | COCCNC(=S)c1ccc(OC)cc1 | 4.41%
46 | CC(=O)N(c1ccc2oc(=O)sc2c1)S(=O)(=O)c1ccc(C)cc1 | 7.97%
47 | COC(=O)c1oc2ccc(Br)cc2c1NC(C)=O | 40.3% (active)
48 | Cc1cccc(N2CCN(Cc3nc(C4CC4)no3)CC2)n1 | 53.8% (active)
49 | CC(C)c1ccc(NC(=S)NC2CC3C=CC2C3)cc1 (stereo unspecified) | -0.07%
50 | CN1C[C@]2(C=C3CCCCC3n3c(=O)n(-c4ccccc4)c(=O)n32)N=C1NC(=O)c1ccccc1 (stereo partly specified) | 0.57%
51 | CC(=O)Nc1nc2ncccn2c1-c1ccc(C(F)(F)F)cc1 | 5.78%
52 | O=C(CSc1nc2ccccc2s1)N=Nc1c(O)[nH]c2ccccc12 | -11.2%
53 | Fc1cccc(Cc2noc(CN3CCN(c4cnccn4)CC3)n2)c1 | -0.5%
54 | NC(=O)C1CCN(C(=O)c2cc(S(=O)(=O)N3CCN(c4ccccc4)CC3)ccc2Cl)CC1 | 6.55%
55 | CC12C(=O)N(n3cnnc3)C(=O)C1C1C=CC2C1 (stereo unspecified) | -1.34%
56 | [O-][n+]1ccc(OCc2ccccc2)cc1 | 1.3%
57 | Cc1ccc(NC(=O)Cc2nc(COC(=O)C(C)NS(=O)(=O)c3ccc(C)cc3)cs2)cc1 (stereo unspecified) | 30% (active)
58 | NC(=O)COc1ccc(/C=N/NC(=O)C2CCCN2S(=O)(=O)c2ccc(Cl)cc2)cc1 (stereo unspecified) | -2.8%
59 | CC(C)NC(=O)/C(C#N)=C\c1ccc(N(C)C)c(Br)c1 | 3.76%
60 | COC(=O)[C@]12C[C@H](CC(=O)NCCc3ccccc3OC)C(=O)N(Cc3ccco3)C1=C[C@H](C(C)C)O[C@@H]2C1CC1 | -4.62%
61 | OC(c1ccccc1)(c1ccccc1)C1CCN(CCCOc2ccc(-c3ccsc3)cc2)CC1 | 13.8%
62 | CCCCOCC1CN(CCCC)S(=O)(=O)c2c(Oc3ccc(F)cc3)cccc2O1 (stereo unspecified) | 4.37%
63 | O=c1[nH]c2ccccc2n2c(-c3ccccc3)nnc12 | 43.1% (active)
64 | Cc1ccc(S(=O)(=O)N2CCC(C(=O)N[C@@H](C)C(=O)NCc3ccco3)CC2)cc1 | -2.84%
65 | CSc1ccc(C=Nn2c(-c3ccc(F)cc3)n[nH]c2=S)cc1 | 0.61%
66 | C/C(=N\NC(=O)c1ccc(C)cc1)C1C(=O)c2ccccc2C1=O | 32.6% (active)

Row | SMILES | inhibition
67 | CCOCCOCCC(C(=O)O)P(=O)(c1ccccc1)c1ccccc1 (stereo unspecified) | 4.54%
68 | O=C(CSc1nc2ccccc2n1Cc1ccccc1Cl)N/N=C\c1c[nH]c2ccccc12 | -14.1%
69 | Nc1[nH]c(C(=O)c2ccc(Br)cc2)c(-c2ccc3c(c2)OCO3)c1C(=O)NCCc1c[nH]c2ccccc12 | 48.9% (active)
70 | COC(=O)c1cccc(Cn2ccc3ccc(-c4ccc5ccn(C(=O)c6ccccc6C)c5c4)cc32)c1 | 1.96%
71 | CC1CN(Cc2nc3c(c(=O)n(C)c(=O)n3C)n2Cc2cccc(Cl)c2)CC(C)O1 (stereo unspecified) | 4.39%
72 | Cc1cccc(C2C3=C(CCCC3=O)N=C3c4ccccc4C(=O)C32)c1 (stereo unspecified) | 25.7%
73 | CCOC(=O)c1cc(-c2sc(NC(=O)c3ccccc3)nc2C)n(-c2ccc(Br)cc2)n1 | 1.18%
74 | Cc1ccc(C)c(NS(=O)(=O)c2ccc(OCC(=O)NCc3cccnc3)cc2)c1 | -3.89%
75 | CC(=O)C1=C(C)NC(=O)NC1c1cc(Br)ccc1OCC#N (stereo unspecified) | 4.75%
76 | COC(=O)c1cc(N2CCNCC2)nc2ccccc12 | 1.72%
77 | COc1cc(/C=C/C(=O)O)cc(S(=O)(=O)Nc2ccccc2C(=O)NCCc2ccccc2)c1OC | 6.19%
78 | CCOc1cc(C(=O)N2CCc3cc(OC)c(OC)cc3C2)ccc1OC(F)F | -1.64%
79 | Cc1cccc(NC(=O)C[C@H]2CC[C@H]3[C@@H](COc4ccc(NC(=O)Nc5ccccc5)cc4C(=O)N3C)O2)c1 | 7.9%
80 | CCOC(=O)C1(S(=O)(=O)c2ccc(Cl)cc2)CCN(Cc2ccccc2)CC1 | -3.97%
81 | CCc1ccc(-c2nn(-c3ccccc3C)cc2C(=O)N2CCN(C3CCS(=O)(=O)C3)CC2)cc1 (stereo unspecified) | 5.26%
82 | CC(C)(C)NC(=O)NC(=O)COC(=O)Cn1c(C(F)(F)F)nc2ccccc21 | 1.11%
83 | O=Nc1c(O)cc(O)c2ccccc12 | 55.7% (active)
84 | O=C(NCC1COc2ccccc2O1)c1ccc(NC(=O)c2cc(F)ccc2F)cc1 (stereo unspecified) | 5.07%
85 | CC1CCN(c2ccc(C(=O)O)cc2NS(=O)(=O)c2ccc(Br)s2)CC1 | 40.3% (active)
86 | COc1ccc(-n2c(SCC(=O)Nc3ccc4cn[nH]c4c3)nnc2-c2cccnc2)cc1 | 0.5%
